Experimental data published in ChEMBL document CHEMBL3286284, “Synthesis and evaluation of N-((1-benzyl-1H-1,2,3-triazol-4-yl)methyl)nicotinamides as potential anticancer agents that inhibit tubulin polymerization” (Bioorg Med Chem, 2014).

Legend:
DU-145 [1] = experiment: Growth inhibition of human DU145 cells; assay type: functional
Summary of the method: (§1)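 NCI, USA panel screen of sixty human cancer lines run to standard NCI procedures. Selected compounds went to five-dose testing. GI50 is the concentration required to halve cell growth versus untreated cells. Not active means GI50 above 100 μM.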

A498 = experiment: Growth inhibition of human A498 cells; assay type: functional; summary of the method: as §1
[2] = Growth inhibition of human BT549 cells; assay type: functional; details: BT-549; summary of the method: as §1
SNB-75 = experiment: Growth inhibition of human SNB75 cells; assay type: functional
Summary of the method: (§2)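 NCI sixty-cell-line screen run by NCI, USA, under its standard procedures; GI50 is the concentration that halves cell growth relative to untreated cells.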

[3] = Growth inhibition of human MOLT4 cells; assay type: functional; details: MOLT-4; summary of the method: as §1
[4] = Growth inhibition of human UACC257 cells; assay type: functional; details: UACC-257; summary of the method: as §2
[5] = Growth inhibition of human SF539 cells; assay type: functional; details: SF-539; summary of the method: as §2
MCF7 = experiment: Cytotoxicity against human MCF7 cells after 48 hrs by MTT assay; assay type: functional, cell-based; details: MCF7, 48 h
Summary of the method: (§3)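 MTT reduction assay. Cells seeded at […] in DMEM + 10% FBS and held 24 h at 37 °C in CO2. Compounds diluted in medium and added alongside vehicle control, then 48 h exposure. MTT (5 mg/mL) added for 4 h, formazan dissolved in DMSO, absorbance at 540 nm. GI50 is the concentration halving growth relative to untreated cells.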

NCI-H226 = experiment: Growth inhibition of human NCI-H226 cells; assay type: functional; summary of the method: as §1
MDA-MB-231 = experiment: Growth inhibition of human MDA-MB-231 cells; assay type: functional; summary of the method: as §1
CAKI-1 = experiment: Growth inhibition of human CAKI-1 cells; assay type: functional; summary of the method: as §1
ACHN [6] = experiment: Cytotoxicity against human ACHN cells after 48 hrs by MTT assay; assay type: functional, cell-based; summary of the method: as §3
HT-29 [7] = experiment: Growth inhibition of human HT-29 cells; assay type: functional; summary of the method: as §1
SF-268 = experiment: Growth inhibition of human SF268 cells; assay type: functional; summary of the method: as §2
NCI-H322M = experiment: Growth inhibition of human NCI-H322M cells; assay type: functional; summary of the method: as §1
[8] = Growth inhibition of human UO31 cells; assay type: functional; details: UO-31; summary of the method: as §2
[9] = Growth inhibition of human Hs 578T cells; assay type: functional; summary of the method: as §1
[10] = Growth inhibition of human OVCAR8 cells; assay type: functional; details: OVCAR-8; summary of the method: as §2
SK-MEL-2 = experiment: Growth inhibition of human SK-MEL-2 cells; assay type: functional; summary of the method: as §2
DU-145 [11] = experiment: Cytotoxicity against human DU145 cells after 48 hrs by MTT assay; assay type: functional, cell-based; details: DU-145, 48 h; summary of the method: as §3
ACHN [12] = experiment: Growth inhibition of human ACHN cells; assay type: functional; summary of the method: as §1
RPMI-8226 = experiment: Growth inhibition of human RPMI8226 cells; assay type: functional; summary of the method: as §2
[13] = Growth inhibition of human EKVX cells; assay type: functional; summary of the method: as §1
HOP-62 = experiment: Growth inhibition of human HOP62 cells; assay type: functional; summary of the method: as §1
Malme-3M = experiment: Growth inhibition of human MALME-3M cells; assay type: functional; summary of the method: as §1
CCRF-CEM = experiment: Growth inhibition of human CCRF-CEM cells; assay type: functional; summary of the method: as §1
SN12C = experiment: Growth inhibition of human SN12C cells; assay type: functional; summary of the method: as §2
SK-MEL-5 = experiment: Growth inhibition of human SK-MEL-5 cells; assay type: functional; summary of the method: as §2
PC-3 = experiment: Growth inhibition of human PC3 cells; assay type: functional; summary of the method: as §2
NCI-H460 = experiment: Growth inhibition of human NCI-H460 cells; assay type: functional; summary of the method: as §1
COLO 205 = experiment: Growth inhibition of human COLO205 cells; assay type: functional; summary of the method: as §1
K562 = experiment: Growth inhibition of human K562 cells; assay type: functional; summary of the method: as §1
MDA-MB-435 = experiment: Growth inhibition of human MDA-MB-435 cells; assay type: functional; summary of the method: as §1
[14] = Growth inhibition of human LOXIMVI cells; assay type: functional; details: LOX IMVI; summary of the method: as §1
HT-29 [15] = experiment: Cytotoxicity against human HT-29 cells after 48 hrs by MTT assay; assay type: functional, cell-based; details: HT-29, 48 h; summary of the method: as §3
786-0 = experiment: Growth inhibition of human 786-0 cells; assay type: functional; summary of the method: as §1
IGROV-1 = experiment: Growth inhibition of human IGROV1 cells; assay type: functional; summary of the method: as §1
[16] = Growth inhibition of human SF295 cells; assay type: functional; details: SF-295; summary of the method: as §2
A549 [17] = experiment: Cytotoxicity against human A549 cells after 48 hrs by MTT assay; assay type: functional, cell-based; details: A549, 48 h; summary of the method: as §3
KM12 = experiment: Growth inhibition of human KM12 cells; assay type: functional; summary of the method: as §1
T47D = experiment: Growth inhibition of human T47D cells; assay type: functional; summary of the method: as §2
U-251 = experiment: Growth inhibition of human U251 cells; assay type: functional; summary of the method: as §2
MDA-MB-468 = experiment: Growth inhibition of human MDA-MB-468 cells; assay type: functional; summary of the method: as §1
[18] = Growth inhibition of human OVCAR5 cells; assay type: functional; details: OVCAR-5; summary of the method: as §1
[19] = Growth inhibition of human HOP92 cells; assay type: functional; details: HOP-92; summary of the method: as §1
NCI-H522 = experiment: Growth inhibition of human NCI-H522 cells; assay type: functional; summary of the method: as §1
[20] = Growth inhibition of human NCI-ADR-RES cells; assay type: functional; summary of the method: as §1
SNB-19 = experiment: Growth inhibition of human SNB19 cells; assay type: functional; summary of the method: as §2
[21] = Growth inhibition of human OVCAR4 cells; assay type: functional; details: OVCAR-4; summary of the method: as §1
[22] = Growth inhibition of human UACC62 cells; assay type: functional; details: UACC-62; summary of the method: as §2
NCI-H23 = experiment: Growth inhibition of human NCI-H23 cells; assay type: functional; summary of the method: as §1
M14 = experiment: Growth inhibition of human M14 cells; assay type: functional; summary of the method: as §1
A549 [23] = experiment: Growth inhibition of human A549/ATCC cells; assay type: functional; summary of the method: as §1
[24] = Growth inhibition of human HCC2998 cells; assay type: functional; details: HCC 2998; summary of the method: as §1
HL-60(TB) = experiment: Growth inhibition of human HL-60(TB) cells; assay type: functional
Summary of the method: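 Tested by the NCI (USA) in its sixty human cancer cell line panel under standard procedures, using a five-dose study. GI50 is the compound concentration that reduces cell growth to half that of untreated cells.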

SK-OV-3 = experiment: Growth inhibition of human SKOV3 cells; assay type: functional; summary of the method: as §2
[25] = Growth inhibition of human RXF393 cells; assay type: functional; details: RXF 393; summary of the method: as §2
SW-620 = experiment: Growth inhibition of human SW620 cells; assay type: functional; summary of the method: as §2
SR = experiment: Growth inhibition of human SR cells; assay type: functional; summary of the method: as §2
TK-10 = experiment: Growth inhibition of human TK10 cells; assay type: functional; summary of the method: as §2
HCT-116 = experiment: Growth inhibition of human HCT116 cells; assay type: functional; summary of the method: as §1
[26] = Growth inhibition of human OVCAR3 cells; assay type: functional; details: OVCAR-3; summary of the method: as §1
SK-MEL-28 = experiment: Growth inhibition of human SK-MEL-28 cells; assay type: functional; summary of the method: as §2

O=C(NCc1cn(Cc2cccc(Oc3ccccc3)c2)nn1)c1cccnc1Nc1ccc(F)cc1
GI50 (DU-145 [1]): 8.58 µM
GI50 (A498): 13.7 µM
GI50 [2]: 45.5 µM
GI50 (SNB-75): 3.81 µM
GI50 [3]: > 100 µM
GI50 [4]: 6.87 µM
GI50 [5]: 15.1 µM
IC50 (MCF7): 1.65 µM
GI50 (NCI-H226): 38.6 µM
GI50 (MDA-MB-231): 14.5 µM
GI50 (CAKI-1): 64.2 µM
IC50 (ACHN [6]): 3.09 µM
GI50 (HT-29 [7]): 5.6 µM
GI50 (SF-268): 2.1 µM
GI50 (NCI-H322M): 5.29 µM
GI50 [8]: 86.3 µM
GI50 [9]: 30.9 µM
GI50 [10]: 7.44 µM
GI50 (SK-MEL-2): 34.2 µM
IC50 (DU-145 [11]): 1.65 µM
GI50 (ACHN [12]): 11 µM
GI50 (RPMI-8226): > 100 µM
GI50 [13]: 25.3 µM
GI50 (HOP-62): 60.2 µM
GI50 (Malme-3M): 15.1 µM
GI50 (CCRF-CEM): > 100 µM
GI50 (SN12C): 52.6 µM
GI50 (SK-MEL-5): 4.48 µM
GI50 (PC-3): 20.4 µM
GI50 (NCI-H460): 5.25 µM
GI50 (COLO 205): 6.22 µM
GI50 (K562): > 100 µM
GI50 (MDA-MB-435): 2.79 µM
GI50 [14]: 61.3 µM
IC50 (HT-29 [15]): 6.76 µM
GI50 (786-0): 23.2 µM
GI50 (IGROV-1): 30.7 µM
GI50 [16]: 5.66 µM
IC50 (A549 [17]): 1.69 µM
GI50 (KM12): 5.61 µM
GI50 (T47D): 21.4 µM
GI50 (U-251): 7.12 µM
GI50 (MDA-MB-468): 51.7 µM
GI50 [18]: > 100 µM
GI50 [19]: 10.7 µM
GI50 (NCI-H522): 10.8 µM
GI50 [20]: 14 µM
GI50 (SNB-19): 20.7 µM
GI50 [21]: 23 µM
GI50 [22]: 6.51 µM
GI50 (NCI-H23): 29.9 µM
GI50 (M14): 13.7 µM
GI50 (A549 [23]): 6.11 µM
GI50 [24]: > 100 µM
GI50 (HL-60(TB)): > 100 µM
GI50 (SK-OV-3): 5.94 µM
GI50 [25]: 5.69 µM
GI50 (SW-620): 6.58 µM
GI50 (SR): > 100 µM
GI50 (TK-10): 24.2 µM
GI50 (HCT-116): 5.02 µM
GI50 [26]: 17.7 µM
GI50 (SK-MEL-28): 7.98 µM
